SENP8 block-1 – SENP8 protease inhibition; Q96LD8; purified SENP8, Z-RLRGG-aminoluciferin cleavage, luminescence; inhibition, % at 10 µM; 330,000 compounds, 1.2% hits; in the data active = inhibition above about 50%
SENP8 block-2 – SENP8 (human) protease inhibition | Q96LD8 | recombinant SENP8, Nedd8 substrate fluorescence | inhibition, % at 20 µM | 360,000 compounds, 0.64% hits; in the data active = inhibition mostly above about 40%, no sharp cut-off; inactive = mostly below about 27%
Apaf1 inhib – blocks human Apaf-1 apoptosome activity | reconstituted apoptosome caspase-3 activity, DEVD-Rh110 fluorescence | inhibition, % at 20 µM | 330,000 compounds, 0.71% hits; active = inhibition of at least 40% at 20 µM;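 also: plate controls were DMSO wells for no effect and DEVD-CHO caspase inhibitor wells for full effect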
Target sequence (O14727 whole entry, looked up): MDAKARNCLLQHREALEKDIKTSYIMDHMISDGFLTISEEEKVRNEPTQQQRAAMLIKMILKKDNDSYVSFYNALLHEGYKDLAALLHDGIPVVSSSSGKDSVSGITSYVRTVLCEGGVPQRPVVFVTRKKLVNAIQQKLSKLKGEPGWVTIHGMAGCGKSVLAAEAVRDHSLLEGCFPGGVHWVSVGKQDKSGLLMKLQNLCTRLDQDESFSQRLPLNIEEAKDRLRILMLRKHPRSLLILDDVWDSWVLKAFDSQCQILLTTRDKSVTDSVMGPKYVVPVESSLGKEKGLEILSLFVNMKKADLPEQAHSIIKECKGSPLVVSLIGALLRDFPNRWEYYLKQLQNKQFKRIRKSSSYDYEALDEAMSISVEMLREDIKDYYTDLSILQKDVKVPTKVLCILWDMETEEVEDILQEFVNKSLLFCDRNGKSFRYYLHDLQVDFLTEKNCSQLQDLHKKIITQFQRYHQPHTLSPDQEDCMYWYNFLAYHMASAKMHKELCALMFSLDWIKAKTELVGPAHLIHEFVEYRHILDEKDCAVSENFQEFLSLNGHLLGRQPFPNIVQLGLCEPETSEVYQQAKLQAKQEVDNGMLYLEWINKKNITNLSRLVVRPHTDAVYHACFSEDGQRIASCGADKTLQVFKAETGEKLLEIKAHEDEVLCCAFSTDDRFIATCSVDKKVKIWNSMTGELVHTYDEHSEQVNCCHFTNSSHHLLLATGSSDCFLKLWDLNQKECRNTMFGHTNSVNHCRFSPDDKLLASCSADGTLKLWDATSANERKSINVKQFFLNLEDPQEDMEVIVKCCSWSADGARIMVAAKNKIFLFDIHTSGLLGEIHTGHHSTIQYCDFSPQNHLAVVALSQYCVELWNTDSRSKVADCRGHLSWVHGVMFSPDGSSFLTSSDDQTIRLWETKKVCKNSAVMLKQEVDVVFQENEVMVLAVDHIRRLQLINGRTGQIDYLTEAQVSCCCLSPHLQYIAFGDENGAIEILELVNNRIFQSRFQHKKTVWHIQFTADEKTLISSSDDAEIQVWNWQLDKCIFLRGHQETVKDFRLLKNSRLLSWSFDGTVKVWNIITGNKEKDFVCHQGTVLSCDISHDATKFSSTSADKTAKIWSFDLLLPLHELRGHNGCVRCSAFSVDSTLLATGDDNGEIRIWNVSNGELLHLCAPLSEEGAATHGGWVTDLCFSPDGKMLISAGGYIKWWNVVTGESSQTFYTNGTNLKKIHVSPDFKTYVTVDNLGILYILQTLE
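Material: biochemical Apaf-1 apoptosome reconstitution. Medium: Hepes buffer, pH 7.5. Also added: cytochrome c activation, bis-DEVD rhodamine 110 substrate. Timing: 30 min compound preincubation, 50 min activation, room temperature. Measured by: rhodamine 110 fluorescence at Ex 480/Em 540 nm.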
SENP7 inh – blocks the human protease SENP7. inhibition, % at 5 µM. 330,000 compounds, 1.5% hits. recombinant SENP7, Z-RLRGG-aminoluciferin luminescence, 40 min. Q9BQF6;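 active = inhibition above about 50% at the single test dose, limit read from the data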;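 also: plate controls were DMSO with enzyme for no effect and no enzyme buffer wells for full effect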
UBC13 inh – inhibitors of human UBC13 polyubiquitin chain formation; P61088; TR-FRET; inhibition, % at 20 µM; 330,000 compounds, 0.47% hits; AID 485273; in the data active = inhibition above about 45%, passing the limit was not always enough
SENP6 inh – blocks the human protease SENP6. Recombinant SENP6 catalytic domain, aminoluciferin luminescence. Q9GZR1. 330,000 compounds, 1.8% hits. inhibition, % at 10 µM;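 active = inhibition above about 50% at the single tested dose, limit read from the data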;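 also: plate controls were DMSO wells with enzyme for no effect and DMSO wells lacking enzyme for full effect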
SENP8 inh conf – SENP8 (human) inhibition, single concentration confirmation | shares compounds with SENP8 block-2 | purified SENP8, Nedd8-AMC/pro-Nedd8 cleavage fluorescence, 30 min | inhibition, % at 25 µM | 1,400 compounds, 15% hits; in the data active = inhibition mostly above about 39%, no sharp cut-off; inactive = mostly below about 34%
* hit, by the source's call; . = not tested or not shown. This is a sample that favours compounds with a hit; in the whole collection about 3.1% have one here.

SMILES	SENP8 block-1	SENP8 block-2	Apaf1 inhib	SENP7 inh	UBC13 inh	SENP6 inh	SENP8 inh conf
COc1ccc(NC(=O)CN2CCc3ccccc3C2)cc1S(=O)(=O)N1CCOCC1	-10	47*	-2	-6	-6	5	8
CC(C)=NNc1cnnc2ccc([N+](=O)[O-])cc12	.	26	.	.	.	.	.
Cc1ccc(N2C(=O)Cc3ccccc3C2=O)cc1	23	69*	22	17	5	40	55*
O=C(Nc1ccc(NC(=O)c2cccs2)cc1)c1cccs1	-15	1	10	26	5	-22	.
O=C(O)/C=C/c1coc2ccc(F)cc2c1=O	1	-17	2	7	9	-1	.
O=C(NCCN1CCOCC1)c1ccc([N+](=O)[O-])cc1[N+](=O)[O-]	5	46*	2	-9	-12	-12	17
COC(=O)c1c(C(=O)OC)c2cccc3cc(-c4ccccc4)c4ccc1c4n32	23	74*	65*	20	-112	40	27
Cc1cccc(C(=O)O/N=C(\N)c2cccc([N+](=O)[O-])c2)c1	2	12	-8	22	16	29	.
O=C(O)c1cc([N+](=O)[O-])ccc1N1CCCCC1	-8	42*	-2	-5	-13	-13	16
CC(C)C[C@H](NC(=O)N1c2ccccc2NC(=O)[C@@H]1C(C)C)C(=O)N1CCC[C@@H]1C(=O)O	-20	56*	7	-16	-4	-21	8
O=C(c1cc([N+](=O)[O-])cc([N+](=O)[O-])c1)N1CCN(Cc2ccc3c(c2)OCO3)CC1	6	50*	7	2	-7	28	20
O=c1[nH]c(=S)[nH]c2c1C(C1CCCCC1)OC(C1CCCCC1)C2 (stereo not drawn)	.	2	.	.	.	.	.
O=C(Cn1nc(Cc2ccncc2)c2ccccc2c1=O)N1CCc2ccccc2C1	12	84*	37	10	-2	31	94*
CCOC(=O)Cc1ccc(Nc2nc3cc(-c4sccc4C)sc3c(=O)n2C)cc1	.	-473	.	.	.	.	.
CCC(=O)N1CCc2cc(Br)c(S(=O)(=O)CCC(=O)NCCc3ccccc3)cc21	.	5	.	.	.	.	.
O=C(Nc1cccs1)Nc1ccc(F)cc1F	-8	10	-3	18	3	11	.
O=C(c1ccccc1F)N1CCc2ccccc21	2	10	8	3	-4	6	.
O=[N+]([O-])c1c(Nc2ccc(O)cc2)cc(N2CCOCC2)c2nonc12	-3	49*	30	3	-46	-13	29
CSC1=NSC2=NC(=O)/C(=C\c3cccs3)C(=N)N12	.	17	.	.	.	.	.
Cc1nc2c(C(=O)Nc3ccc(N4CCCC(O)C4)cc3)snc2c(=O)[nH]1 (stereo not drawn)	-1	57*	4	-5	-29	-2	-4
CCn1cc(/C=C/C(=O)Nc2ccn(Cc3c(F)c(F)cc(F)c3F)n2)cn1	13	29*	10	1	3	7	66*
CN(C(=O)c1ccccc1Cl)C1CCCCC1	-7	15	2	-12	-12	-2	.
O=C1c2ccc3c4c(ccc(c24)C(=O)N1c1cccc(O)c1)C(=O)N(c1cccc(O)c1)C3=O	6	46*	21	19	-31	22	46
CC(C)(C)NS(=O)(=O)c1ccc(Oc2ncc(C(F)(F)F)cc2Cl)cc1	4	40*	20	2	-4	3	20
Cc1ccc(C(=O)O/N=C\c2ccc(N3CCCCC3)c([N+](=O)[O-])c2)cc1	3	48*	1	-6	-14	-13	13
SMILES	SENP8 block-1	SENP8 block-2	Apaf1 inhib	SENP7 inh	UBC13 inh	SENP6 inh	SENP8 inh conf
CC1CCN(C(=O)c2ccc3c(c2)C(=O)c2ccccc2-3)CC1	.	16	.	.	.	.	.
Oc1c(C=NCc2ccc(F)cc2)[nH]c2ccc(Br)c(Cl)c12	4	.	31	4	-20	26	.
C[C@@H](OC(=O)c1[nH]cnc1C(=O)N1CCc2ccccc2C1)c1ccccc1	6	52*	26	4	13	6	86*
Cn1cccc1/C=N/NC(=O)c1ccccn1	8	-23	-4	29	10	31	.
c1cncc(CN=C2Nc3ccccc3CS2)c1	-5	9	8	4	5	21	.
COc1ccc2ccccc2c1C1CC(=O)N2CN(C3CCCCC3)CSC2=C1C#N (stereo not drawn)	-2	75*	4	-4	-20	0	9
CCC(=O)N(CCC(Cc1ccccc1)c1ccc2c(c1)OCO2)Cc1ccccc1F (stereo not drawn)	8	40*	14	2	6	7	14
C[C@H]1CN([C@@H](C)CO)C(=O)CCCn2cc(nn2)CO[C@@H]1CN(C)C(=O)Nc1ccc2c(c1)OCCO2	.	10	.	.	.	.	.
COc1cc(Cl)c(NS(=O)(=O)c2ccc(-c3ccc(=O)[nH]n3)o2)c(OC)c1	1	6	-3	-10	-10	9	.
O=C(Cn1cc([N+](=O)[O-])cn1)NCc1ccccc1	-1	9	-8	1	-7	9	.
Cc1cc(Br)ccc1-n1[nH]c(C)c(C=Nc2cccc3nsnc23)c1=O	12	54*	27	14	-50	14	12
CCCCCCCCn1c2c(c(=N)c3ccccc31)CCC2	-10	-56	34	0	29	-13	.
C[C@@H]1CN([C@H](C)CO)C(=O)CCCn2nncc2CO[C@@H]1CN(C)C(=O)NC1CCCCC1	.	11	.	.	.	.	.
O=C(c1cccc2ccccc12)N1CCN(c2ccc([N+](=O)[O-])c(NCc3ccco3)c2)CC1	-3	42*	1	1	-8	-9	10
COC(=O)c1c(NC(=O)c2cccc(N3C(=O)CCC3=O)c2)sc2c1CCN(C(C)=O)C2	-5	-185	2	-5	-5	5	.
COC(=O)c1c(C)[nH]c(C(=O)COC(=O)CCc2ccc(OC)c(OC)c2)c1C	.	20	.	.	.	.	.
CCOC(=O)c1sc(C)c2c(=O)n(CC(=O)c3ccc(Br)cc3)nnc12	-6	40*	8	4	3	-9	18
O=C(NCc1cccc(Cl)c1)c1ccc(-n2cncn2)c2ccoc12	.	-4	.	.	.	.	.
O=c1c2ccccc2c(C=NCc2ccccn2)c(O)n1-c1ccccc1Cl	-5	4	-10	9	20	7	.
O=C(N/N=C/CCc1ccccc1)c1ccccc1	-3	47*	6	6	10	-8	16
CSc1ccc(/C=N/NC(=O)CNc2ccc3ccccc3c2)cc1	-5	-259	11	0	-10	-1	.
Cn1cc(Br)c(C(=O)NNC(=O)c2ccc(Br)cc2)n1	.	18	.	.	.	.	.
Cc1cc(O)c(C(C)C)cc1N=Cc1ccc([N+](=O)[O-])cc1	.	95*	.	.	.	.	11
COc1ccc(N/C=C/c2nc(SC)nnc2C)cc1	-6	36*	24	-2	-206	-10	36
